Active and inactive are the calls of the source. No cut-off for these calls is given here.
Assays:
[1] = Cytotoxicity against human OE21 cells after 72 hrs by MTT assay; assay type: functional, cell-based; conditions: OE21, 72 h
[2] = system: A549; assay: Cytotoxicity against human A549 cells after 72 hrs by MTT assay; assay type: functional, cell-based; conditions: A549, 72 h
[3] = system: LoVo; assay: Cytotoxicity against human LoVo cells after 72 hrs by MTT assay; assay type: functional, cell-based
[4] = system: HCT-116; assay: Cell cycle arrest in p53 double-mutant human HCT116 cells assessed as mitotic index after 24 hrs by flow cytometric analysis; assay type: functional; parameters: concentration or dose not given beside the values
Outline: (§1)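 HCT116 p53-/- cells pretreated with etoposide for 1 h, then released into drug-free medium with or without inhibitor for 23 h; nocodazole added to trap cells exiting G2/M. Mitotic cells scored by phospho-histone H3 labeling and DNA content (propidium iodide) by flow cytometry.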

[5] = system: PC-3; assay: Cytotoxicity against human PC3 cells after 72 hrs by MTT assay; assay type: functional, cell-based; conditions: PC-3, 72 h
[6] = system: B16-F10; assay: Cytotoxicity against mouse B16F10 cells after 72 hrs by MTT assay; assay type: functional, cell-based; conditions: B16-F10, 72 h
[7] = system: MCF7; assay: Cytotoxicity against human MCF7 cells after 72 hrs by MTT assay; assay type: functional, cell-based; conditions: MCF7, 72 h
[8] = Cytotoxicity against p53-mutant human U373 cells after 72 hrs by MTT assay; assay type: functional, cell-based, U-373MG ATCC; conditions: U373 MG
[9] = Cytotoxicity against human Hs683 cells after 72 hrs by MTT assay; assay type: functional, cell-based; conditions: Hs 683, 72 h
[10] = system: A549; assay: Cytostatic activity against human A549 cells after 72 hrs by quantitative videomicroscopic analysis; assay type: functional, cell-based
[11] = Inhibition of porcine brain CK1delta/epsilon using CKS peptide as substrate; parameters: species or system Sus scrofa
[12] = target: Dual specificity tyrosine-phosphorylation-regulated kinase 1A (Rattus norvegicus, UniProt Q63470); assay: Inhibition of GST-fused rat recombinant DYRK1A expressed in Escherichia coli using Woodtide as substrate and [gamma-33P] after 30 mins by scintillation counting
[13] = target: Glycogen synthase kinase-3 (Sus scrofa, UniProt B2LUN4+I6LNT8); assay: Inhibition of porcine brain GSK3alpha/beta using GS1 as substrate
[14] = target: Cyclin-dependent kinase 5/CDK5 activator 1 (Homo sapiens, UniProt Q00535); assay: Inhibition of human recombinant CDK5/p25; assay type: protein-complex assay
Cyclin-dependent kinase 5/CDK5 activator 1, sequence (Q00535 whole entry): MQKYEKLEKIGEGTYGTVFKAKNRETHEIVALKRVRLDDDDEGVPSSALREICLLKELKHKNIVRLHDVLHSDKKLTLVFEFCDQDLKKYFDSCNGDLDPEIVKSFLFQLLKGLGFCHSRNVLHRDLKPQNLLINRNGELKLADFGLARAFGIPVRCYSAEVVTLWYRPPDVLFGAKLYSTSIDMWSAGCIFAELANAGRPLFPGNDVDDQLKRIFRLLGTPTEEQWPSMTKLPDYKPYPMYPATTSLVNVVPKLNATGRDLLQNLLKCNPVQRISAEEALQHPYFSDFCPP
Cyclin-dependent kinase 5/CDK5 activator 1, sequence (Q15078 whole entry, further chain): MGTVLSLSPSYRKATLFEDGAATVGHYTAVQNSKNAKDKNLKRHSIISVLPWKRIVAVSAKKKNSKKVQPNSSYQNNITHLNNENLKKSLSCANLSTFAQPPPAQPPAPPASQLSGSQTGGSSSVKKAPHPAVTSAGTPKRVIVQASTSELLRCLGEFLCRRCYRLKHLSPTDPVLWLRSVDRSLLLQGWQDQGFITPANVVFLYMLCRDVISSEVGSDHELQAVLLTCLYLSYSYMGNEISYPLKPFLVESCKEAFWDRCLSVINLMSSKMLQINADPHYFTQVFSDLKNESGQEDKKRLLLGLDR
Outline: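 Human recombinant CDK5/p25 assayed in triplicate in buffer C with 1 mg/ml histone H1 at 30 °C, 15 µM ATP final. Activity as % of uninhibited control after blank subtraction; IC50 from dose-response curves.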

[15] = target: Dual specificity protein kinase CLK1 (Mus musculus, UniProt P22518); assay: Inhibition of GST-fused mouse recombinant CLK1 expressed in Escherichia coli using RS peptide as substrate
Dual specificity protein kinase CLK1, sequence (P22518 whole entry, the tested form may be a part): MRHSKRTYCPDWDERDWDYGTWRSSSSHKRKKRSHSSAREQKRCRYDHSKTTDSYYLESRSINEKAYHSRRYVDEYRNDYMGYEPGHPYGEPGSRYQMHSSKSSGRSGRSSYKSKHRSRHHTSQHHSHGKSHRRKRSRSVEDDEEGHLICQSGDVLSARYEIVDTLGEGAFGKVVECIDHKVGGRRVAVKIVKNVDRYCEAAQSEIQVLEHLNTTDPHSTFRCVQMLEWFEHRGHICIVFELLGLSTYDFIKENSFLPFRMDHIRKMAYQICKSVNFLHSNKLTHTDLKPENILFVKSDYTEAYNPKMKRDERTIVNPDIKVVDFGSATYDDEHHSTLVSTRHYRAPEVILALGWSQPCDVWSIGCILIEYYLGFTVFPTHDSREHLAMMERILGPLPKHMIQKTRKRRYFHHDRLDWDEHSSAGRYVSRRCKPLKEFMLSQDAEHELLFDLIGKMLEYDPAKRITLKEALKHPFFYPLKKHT
Outline: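 Blanks subtracted, activity as % of uninhibited maximum, DMSO dilution controls, IC50 from dose-response curves.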

[16] = system: HCT-116; assay: Cell cycle arrest in p53 double-mutant human HCT116 cells assessed as mitotic index at 300 nM after 24 hrs by flow cytometric analysis; assay type: functional; outline: as §1

IC50 [11] [µM] | IC50 [12] [µM] | IC50 [13] [µM] | IC50 [14] [µM] | IC50 [15] [µM] | Structure (SMILES) | IC50 [1] [µM] | IC50 [2] [µM] | IC50 [3] [µM] | Activity [4] [%] | IC50 [5] [µM] | IC50 [6] [µM] | IC50 [7] [µM] | IC50 [8] [µM] | IC50 [9] [µM] | Activity [10] | Activity [16] [%]
– | – | – | – | – | Cc1ccc2[nH]c(-n3cccn3)c(C3=C(Br)C(=O)NC3=O)c2c1 | 28 | 29 | 27 | 5.5 | 26 | 8 | 15 | 27 | 29 | – | –
– | – | – | – | – | O=C1CC(c2c(-c3ccc[nH]3)[nH]c3ccccc23)C(=O)N1 (configuration not stated) | 67 | 8 | 8 | – | 9 | 2 | 35 | 4 | 25 | Active | –
10 | 1.3 | 0.57 | 2.1 | 0.52 | O=C1NC(=O)c2c1c1c3ccccc3[nH]c1c1cccn21 | 75 | 18 | 11 | 9.6 | 50 | 19 | 49 | 33 | 52 | Active | –
– | – | – | – | – | COc1ccc2[nH]c(-c3ccc[nH]3)c(C3CC(=O)NC3=O)c2c1 (configuration not stated) | 53 | 4 | 4 | – | 6 | 0.6 | 19 | 15 | 6 | – | –
– | – | – | – | – | COc1ccc2[nH]c(-c3ccc[nH]3)c(C3CC(=O)N(C)C3=O)c2c1 (configuration not stated) | 42 | 7 | 25 | – | 37 | 6 | 7 | 10 | 28 | Active | –
– | – | – | – | – | O=C1NC(=O)c2c1c1c3ccccc3[nH]c1n1cncc21 [ISOGRANULATIMIDE] | – | 79 | 62 | 17.2 | 91 | 35 | 99 | > 100 | > 100 | – | –
2.6 | 1.7 | 0.9 | 0.91 | 0.42 | O=C1NC(=O)c2c1c1[nH]ncc1c1[nH]c3ccccc3c21 | – | > 100 | 44 | – | > 100 | 75 | – | > 100 | 93 | – | –
3.2 | 2.1 | 0.49 | 4 | 0.3 | O=C1NC(=O)c2c1c1c3ccccc3[nH]c1n1nccc21 | 2 | 8 | 0.4 | 23.9 | 22 | 25 | 25 | 0.2 | 3 | – | –
0.23 | 1.4 | 0.17 | 0.31 | 0.13 | Cc1ccc2[nH]c3c4cn[nH]c4c4c(c3c2c1)C(=O)NC4=O | – | > 100 | 5 | 0 | > 100 | 2 | – | > 100 | > 100 | – | –
7.1 | > 10 | 0.045 | > 10 | 3.5 | Cc1ccc2[nH]c3c(c4c(c5ccnn53)C(=O)NC4=O)c2c1 | 5 | 8 | 4 | 13.9 | 75 | 37 | 9 | 57 | 64 | – | –
> 10 | > 10 | 0.7 | > 10 | > 10 | COc1ccc2[nH]c3c(c4c(c5ccnn53)C(=O)NC4=O)c2c1 | 35 | 8 | 34 | – | > 100 | – | – | > 100 | 22 | – | –
– | – | – | – | – | Cc1ccc2[nH]c(-c3ccc[nH]3)c(C3CC(=O)NC3=O)c2c1 (configuration not stated) | > 100 | 20 | 4 | – | 11 | 0.5 | 29 | 5 | 8 | – | –
– | – | – | – | – | COc1ccc2[nH]c(-n3cccn3)c(C3=C(Br)C(=O)NC3=O)c2c1 | 30 | 29 | 26 | – | 26 | 8 | 11 | 27 | 30 | – | –
– | – | – | – | – | O=C1NC(=O)C(c2c(-n3cccn3)[nH]c3ccccc23)=C1Br | 27 | 25 | 24 | – | 27 | 13 | 27 | 27 | 29 | – | –
1.1 | 0.2 | 0.42 | 2.6 | 0.26 | O=C1NC(=O)c2c1c1c3cc(O)ccc3[nH]c1c1cccn21 | > 100 | > 100 | 99 | – | > 100 | 93 | > 100 | > 100 | > 100 | – | –
– | – | – | – | – | c1ccc2[nH]c(-n3cccn3)cc2c1 | > 100 | > 100 | 86 | – | > 100 | > 100 | > 100 | > 100 | > 100 | – | –
– | – | – | – | – | COc1ccc2[nH]c(-n3cccn3)cc2c1 | > 100 | > 100 | 70 | – | > 100 | > 100 | > 100 | > 100 | 69 | – | –
– | – | – | – | – | COc1ccc2[nH]c3c(c4c(n5cccc35)C(=O)N(C)C4=O)c2c1 | > 100 | 36 | 40 | – | 64 | 27 | 36 | 28 | 72 | – | –
– | – | – | – | – | Cc1ccc2[nH]c(-c3ccc[nH]3)cc2c1 | – | – | – | 5 | – | – | – | – | – | – | –
– | – | – | – | – | NC(=O)Nc1cc(-c2cccc(F)c2)sc1C(=O)N[C@H]1CCCNC1 [AZD-7762] | – | – | – | – | – | – | – | – | – | – | 75
0.16 | 0.18 | 0.041 | 0.51 | 0.09 | O=C1NC(=O)c2c1c1c3cc(O)ccc3[nH]c1n1nccc21 | – | 15 | 7 | 3.9 | 36 | 7 | – | 8 | 23 | – | –
– | – | – | – | – | Cc1ccc2[nH]c(-n3cccn3)cc2c1 | > 100 | > 100 | 87 | – | > 100 | > 100 | > 100 | > 100 | > 100 | – | –
> 10 | 8.3 | 1.7 | 7.5 | 1.5 | Cc1ccc2[nH]c3c(c4c(n5cccc35)C(=O)NC4=O)c2c1 | > 100 | 14 | 52 | – | 75 | 15 | 42 | 22 | 45 | – | –
– | – | – | – | – | O=C1NC(=O)c2c1c1[nH]cnc1c1[nH]c3ccccc3c21 [GRANULATIMIDE] | – | 18 | 3 | 19.4 | 11 | 5 | 46 | 6 | 23 | – | –
> 10 | > 10 | 1.7 | > 10 | 10 | COc1ccc2[nH]c3c(c4c(n5cccc35)C(=O)NC4=O)c2c1 | 37 | 26 | 39 | – | 66 | 22 | 35 | 26 | 58 | – | –
– | – | – | – | – | COc1ccc2[nH]c3c4cn[nH]c4c4c(c3c2c1)C(=O)NC4=O | – | > 100 | 42 | – | > 100 | 37 | – | 51 | 45 | – | –
– | – | – | – | – | COc1ccc2[nH]c(-c3ccc[nH]3)cc2c1 | 33 | 55 | 26 | 8.3 | 26 | 61 | 84 | 43 | 50 | – | –

Source: ChEMBL document CHEMBL2040806, “Synthesis and biological evaluation of analogs of the marine alkaloids granulatimide and isogranulatimide” (Eur J Med Chem, 2012)
